From ChEMBL document CHEMBL4513216, “Probing the Open Global Health Chemical Diversity Library for Multistage-Active Starting Points for Next-Generation Antimalarials” (ACS Infect Dis, 2020)

Experiment: Toxicity liver stage against HepG2, at 10uM
Type: cell-based
Set-up: test concentration 10 uM, cell line HepG2-A16-CD81EGFP
Conditions: human, HepG2-A16-CD81EGFP cells; read-out: INHIBITION
In short: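 Uninfected HepG2-A16-CD81EGFP cells, 3 × 10^3 per well, 1536-well, plated on prespotted compound at 10 μM final, parasite-free screening media added to match infected plates; puromycin 10 μM positive, DMSO 0.5% negative; run in parallel with 48 h PbLuc assay at 37 °C, 5% CO2; viability by CellTiter-Glo luminescence, normalized to controls.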

SMILES | cytotoxicity at 10 µM [%]
Cc1noc(O)c1Cc1ccc2ccccc2c1 | -8.94
Cc1cc(NC(=O)NCC2CCN(C(C)C)C2)no1 (stereo not drawn) | -15.3
COc1ccc(C(=O)Nc2cccc(C(N)=O)c2)c(OC)n1 | -9.2
COc1cccc2c1ccn2CC(=O)Nc1nc[nH]n1 | -0.297
O=C(NCC1(CO)CC1)c1ccccc1Br | -0.734
O=C(NCC1CC1)c1cc2c(s1)CCN2C(=O)c1cccnc1 | 8.07
O=C(c1cocn1)N1CCC[C@]2(C[C@@H](Oc3ncccc3F)CO2)C1 | 6.21
O=C(c1ccnnc1)N1CCC2(CCN(c3ccsc3)C2=O)C1 (stereo not drawn) | -139
Cn1nc(C#N)c2c1CN(C(=O)c1ccnnc1)CCC2 | -147
O=c1ccc(-c2cccs2)nn1CN1CCN(c2ccccn2)CC1 | -0.383
Nc1ncccc1C(=O)NCc1ccc(Br)cc1 | 35.7
Cc1nnsc1C(=O)NCCNS(=O)(=O)c1cccs1 | 4.29
O=C(NCCc1ccccn1)c1[nH]nc2c1CCCC2 | 8.41
Cc1ccc(-c2nc(C3CCN(C(=O)c4ccn(C)n4)CC3)no2)cn1 | -2.81
COc1cc(CCC(=O)N2CCC(c3cc4ncccc4[nH]3)CC2)on1 | 3.78
CCc1ccc(C(=O)N(c2cccnc2)C(C)C)cc1S(C)(=O)=O | 2.62
Cc1ccc(S(=O)(=O)Cc2nnc(C)n2C)cc1 | -2.92
CN1CCc2ccc(NCc3cscn3)cc2C1=O | -2.43
CCc1ccsc1C(=O)NC(Cc1ccccc1)C(N)=O (stereo not drawn) | 9.01
Cc1cnn(CCC(=O)NCc2ccc(N(C)C)c(C)c2)c1 | -3.03
Cc1c(C(=O)NC2CCCOc3cc(Cl)ccc32)cnn1C (stereo not drawn) | -0.572

SMILES | cytotoxicity at 10 µM [%]
Cc1cnn(C2CN(CCOc3ccc(C#N)cc3)C2)c1 | 1.77
Cc1cc(C(=O)NC2(C#N)CCCC2)c(C)n1-c1cccnc1 | -3.15
Nc1cc(CCCNC(=O)NC2CCCC2)nn1-c1ccccc1 | -18.9
O=C(NCc1ccc(OCC2CC2)nc1)Nc1c(F)cccc1F | 9.47
COc1cccc(NC(=O)N(CCO)C2CCc3ccccc32)c1 (stereo not drawn) | -1.08
CNC(=O)C(NC(=O)c1ccn(C)c(=O)c1)c1ccccc1 (stereo not drawn) | 4.73
CCC(NC(=O)c1cccc2cc[nH]c12)C(=O)N1CCOCC1 (stereo not drawn) | -13
CC(C)c1cccc(-n2cc(O)c(C(=O)NCCC(=O)N(C)C)n2)c1 | -2.53
Cc1cc(CNC(=O)CC2CN(C(=O)OC(C)(C)C)C2)ccc1F | 4.21
Cc1nc(NC(=O)COCC2CC2)ccc1Br | -1.51
CCN(Cc1ccoc1)C(=O)C1CN(C(=O)OC(C)(C)C)C1 | -0.743
CCOCCN1CCN(CCCc2nnnn2-c2ccccc2)CC1 | 6.45
COCCC1(CNC(=O)NCC2CCCN(C)C2)CCCC1 (stereo not drawn) | 0.131
Cn1ccnc(Sc2ccc(O)cc2)c1=O | 6.64
CCn1cc(NC(=O)NC2CCCc3c2cnn3CCO)cn1 (stereo not drawn) | 5.04
Cc1nnc(C(C)NCC2(c3c(F)cccc3F)CCCC2)o1 (stereo not drawn) | 0.511
O=C1NCCCCC1Sc1nnc(-c2cccnc2)n1C1CC1 (stereo not drawn) | -3.86
NCc1n[nH]c(=O)n1-c1ccccc1Oc1ccccc1 | -5.04
O=C1CCC2(CCCN(C(=O)c3ccc[nH]3)C2)CN1CCc1c[nH]cn1 (stereo not drawn) | 0.0773
CN(C)C(C(=O)NCCn1cccc1)c1cccc(F)c1 (stereo not drawn) | -1.23
Cc1ccc(C(=O)N2CCC3(CCC(=O)N(C(C)C)C3)CC2)c(O)c1 | 17.5

SMILES | cytotoxicity at 10 µM [%]
COCCN1CC(Nc2nc(C(C)C)nc3c2cnn3C)CC1=O (stereo not drawn) | -1.52
O=c1n(CC2CCCO2)nc(CC2CCNCC2)n1-c1ccccc1 (stereo not drawn) | -3.49
CCOCCC(=O)N(C)CC1Cc2ccccc2CN1C (stereo not drawn) | -8.77
CCN1CC2(CCN(CC3CCCO3)CC2)OC1=O (stereo not drawn) | -4.78
Cc1cc(N(C)Cc2snnc2C)nc(-c2cccnc2)n1 | 2.43
Cc1cc(N2CCOC(CN)C2)nc(-c2ccccc2)n1 (stereo not drawn) | -3.26
CCN(CC1CCCN(CCc2cccc(OC)c2)C1)C(=O)CCSC (stereo not drawn) | 10.5
Cc1cccc2[nH]c(C3CCN(C(=O)c4cnc(O)cc4O)CC3)nc12 | 3.09
Cc1cc(=O)[nH]c(SC(C)C(=O)N2CCC(NS(C)(=O)=O)CC2)n1 (stereo not drawn) | -10.4
COc1cccc(N2CCN(Cc3ncc[nH]3)CC2=O)c1 | -5.73
Cc1cc(C)nc(CCNC(=O)[C@H]2CNC[C@@H](C(=O)N3CCCC3)C2)n1 | -20.9
CC(=O)NCc1ccc(C(=O)N2CCCC2c2cnn(C)c2)s1 (stereo not drawn) | -13.6
N#Cc1ccsc1NC(=O)CCN1CCn2c(nnc2C2CC2)C1 | -5.65
Cc1ccccc1NC1CCN(C(=O)CCc2ccco2)CC1 | -16.2
O=C(NCC1CCOC1)c1ccc(-c2ccccc2)[nH]c1=O (stereo not drawn) | -18.3
c1cnc(-c2nc(CNC3CCc4ncnn4C3)cs2)nc1 (stereo not drawn) | -5.66
CCCc1n[nH]c(C2CN(Cc3nnc(C4CCC4)o3)CCO2)n1 (stereo not drawn) | -2.42
CC(NC(=O)NCCCc1n[nH]c(N)c1C#N)c1ccc(F)cc1 (stereo not drawn) | -13.7
CCc1noc(C(C)N2CCN(C(=O)CN3CCOCC3)CC2)n1 (stereo not drawn) | -9.17
Cc1nnc(CN(C)C2CCN(Cc3nc4ccccc4n3C)C2)o1 (stereo not drawn) | -10.1
Cc1cc(NC(=O)CN2CCCC2c2noc(C)n2)n(C)n1 (stereo not drawn) | -2.3

SMILES | cytotoxicity at 10 µM [%]
NC(=O)C1CCCN(c2ccc(CNC(=O)c3cc[nH]n3)cc2)C1 (stereo not drawn) | -3.9
COc1cccc(CC(=O)N2CCCC(c3nncn3C)C2)c1 (stereo not drawn) | -20.2
Cc1nc(C(C)(C)C)sc1C(=O)NCCNc1ncccc1C#N | -15.8
COc1ccc(C)cc1C(C)NC(=O)Cn1ccc(=O)n(C)c1=O (stereo not drawn) | -1.59
CS(=O)(=O)NC1CCCN(C(=O)NCc2ccoc2)C1 (stereo not drawn) | -14.9
CC(C)n1nc2c(cc1=O)CN(Cc1nnc(C3CC3)o1)CC2 | -18.8
CC(Cn1cccn1)NCc1csc(-c2cccs2)n1 (stereo not drawn) | -8.85
NC(=O)c1ccc(OCC(=O)N2CCCC(n3cccn3)C2)cc1 (stereo not drawn) | 1.3
CC(C)N1CCC2(CCNCC2)C1=O | -2.98
c1cncc(N2CCCC3(CCN(CCN4CCCC4)CC3)C2)c1 | -2.95
COCc1cncc2c1CCN(Cc1cnn(C)c1)C2 | -0.287
COCC1CC2(CCN(C(=O)c3cncc(C)c3)CC2)CO1 (stereo not drawn) | -155
Cc1cccc(CN2C[C@@H]3COC[C@H](NS(C)(=O)=O)[C@@H]3C2)n1 | -2.6
Cc1cccc(N2CCc3ncc(CNc4ccccn4)n3CC2)n1 | 2.19
Cc1ccc(CN2CCO[C@@H]3C[C@@H](C(=O)NC(C)C)C[C@H]32)o1 | 6.1
Cc1ccc(C(=O)N2CCO[C@H]3[C@H](OCCN(C)C)CC[C@@H]32)o1 | -145
O=C(c1ccco1)N1CCO[C@@H]2CN(c3ccccn3)CC[C@@H]2C1 | 9.43
Cc1cccc(CN2C(=O)CCC23CCN(c2ncc(F)cn2)CC3)n1 | 9.11
CC(C)OC(=O)N1C[C@@H]2CC[C@H]1CN(C(=O)c1ccccn1)C2 | 0.502
CNC(=O)[C@H]1C[C@H]2CN(C(=O)Nc3ccccc3)C[C@@H]1O2 | 1.91
